Experimental data of several laboratories.

SMILES	host	sample	route	dose	setting	AUC(0-t)
CCOC(=O)c1sc(Nc2ncccn2)nc1-c1ccccn1	male CD-1 mouse	plasma	oral	10 mg/kg	–	195 ng·h/mL
Cc1nc2ccc(F)cc2n1-c1nc(N)c(F)c(Nc2ccc(C(F)(F)F)cc2)n1	nude mouse	plasma	oral	10 mg/kg	–	19300 ng·h/mL
Cc1c(C(=O)NN2CCCCC2)nn(-c2ccc(Cl)cc2Cl)c1-c1ccc(Cl)cc1	mouse	plasma	oral	20 µmol/kg	single dose	9 µM·h
CS(=O)(=O)CCNCc1ccc(-c2ccc3ncnc(Nc4ccc(OCc5cccc(F)c5)c(Cl)c4)c3c2)o1	nude mouse	plasma	oral	100 mg/kg	single dose	97500 ng·h/mL
CCc1ccc(Cc2cc([C@@H]3O[C@H](CO)[C@@H](O)[C@H](O)[C@H]3O)cc3c2CCC3)cc1	male C57BL/6 mouse	plasma	intravenous	1 mg/kg	–	1440 ng·h/mL
CCn1ncc2c(Nc3ccc(OC(F)(F)F)cc3)ncnc21	male BALB/c mouse	plasma	oral	20 mg/kg	–	201 ng·h/mL
O=S(=O)(c1ccc(-c2ccc3nccc(Nc4ccncn4)c3c2)cc1)N1CCOCC1	female BALB/c mouse	brain	intraperitoneal	10 mg/kg	–	120 ng·h/mL
CCc1cc(C(=O)NC)c2nccc(N3CCc4c(cc(Cn5ccnc5)cc4-c4cn(C)nc4C(F)(F)F)C3=O)c2c1	male CD-1 mouse	plasma	intravenous	3 mg/kg	–	4180 ng·h/mL
CN1CCN(C(=O)c2cc3c(Nc4ccc(OC(F)(F)F)cc4)ncnc3s2)CC1	male BALB/c mouse	plasma	oral	20 mg/kg	–	2410 ng·h/mL
CCOc1ccc(Cc2cc([C@@H]3O[C@H](CO)[C@@H](O)[C@H](O)[C@H]3O)ccc2Cl)cc1	male C57BL/6 mouse	plasma	oral	1 mg/kg	–	457 ng·h/mL
COc1nc(-c2cc(C)c(N[C@@H](C)c3cc(F)cc(F)c3)nn2)ccc1-n1cnc(C)c1	male CD-1 mouse	plasma	oral	5 mg/kg	single dose	9560 ng·h/mL
Cc1ccc2cncc(N3CCc4c(cc(Cn5ccnc5)cc4-c4cn(C)nc4C(F)(F)F)C3=O)c2c1	male CD-1 mouse	plasma	oral	10 mg/kg	–	4420 ng·h/mL
Fc1ccc(-c2nc3c(N4CCC(CN5CCOCC5)CC4)nccc3[nH]2)cc1F	BALB/c mouse	blood	oral	20 mg/kg	–	34.6 µM·h
C=CC(=O)N1CC2CC(n3nc(-c4ccc(C(=O)Nc5ccccn5)cc4)c4c(N)ncnc43)CC2C1 (stereo not shown)	SCID mouse	plasma	oral	5 mg/kg	–	1120 ng·h/mL
CC(C)(C)c1cc(NC(=O)Nc2ccc(Oc3ccnc4[nH]c(=O)cnc34)cc2F)n(-c2ccccc2)n1	BALB/c mouse	plasma	intravenous	2 mg/kg	–	154 µM·h
Cc1ccc(NC(=O)c2ccc(CN3CCN(C)CC3)cc2)cc1Nc1nccc(-c2cncc(-c3oncc3C)c2)n1	male C57BL/6 mouse	plasma	oral	100 mg/kg/day	–	37800 ng·h/mL
COc1cc(OC)c2nccc(N3CCc4c(cc(Cn5ccnc5)cc4-c4cn(C)nc4C(F)(F)F)C3=O)c2c1	male CD-1 mouse	plasma	intravenous	3 mg/kg	–	803 ng·h/mL
C[C@H]1[C@@H](O)O[C@@H]2O[C@@]3(C)CC[C@H]4[C@H](C)CC[C@@H]1[C@@]24OO3	female SCID mouse	plasma	oral	120 mg/kg	–	1870 ng·h/mL
COc1ccc2nccc(N3CCc4c(cc(Cn5ccnc5)cc4-c4cn(C)nc4C(F)(F)F)C3=O)c2c1	male CD-1 mouse	plasma	oral	10 mg/kg	–	2080 ng·h/mL
CN1CCC(N2CCN(c3nccc4[nH]c(-c5ccc(F)c(F)c5)nc34)CC2)CC1	BALB/c mouse	blood	oral	20 mg/kg	–	6.63 µM·h

SMILES	host	sample	route	dose	setting	AUC(0-t)
CC[C@H](C)[C@@H]1NC(=O)[C@@](C)(NC(=O)[C@H](CCCNC(=N)N)NC(=O)[C@H](CC(C)C)NC(=O)[C@@H](NC(=O)[C@H](CCC(N)=O)NC(=O)[C@H](CC(C)C)NC(C)=O)[C@@H](C)O)CCCC=CCCC[C@@](C)(C(=O)N[C@@H](CC(C)C)C(=O)N[C@@H](Cc2ccc3ccccc3c2)C(N)=O)NC(=O)[C@H](CCCNC(=N)N)NC(=O)[C@H](CCC(N)=O)NC1=O	male BALB/c mouse	plasma	intravenous	5 mg/kg	–	124000 ng·h/mL
CSc1cc(Oc2ccnc3[nH]c(=O)cnc23)ccc1NC(=O)Nc1cc(C(C)(C)C)nn1-c1ccccc1	BALB/c mouse	plasma	oral	10 mg/kg	–	275 µM·h
Cc1nc(-c2cnc(NC(C)C)n(C)c2=O)ccc1Oc1ccnc(-c2cnn(C)c2)c1	female mouse	plasma	oral	3.75 mg/kg	single dose	29000 ng·h/mL
CNCCN(C)c1cc(C#N)cc(CCc2cc(C)cc(N)n2)c1	male BALB/c mouse	plasma	intravenous	2 mg/kg	–	180 ng·h/mL
COc1ccc(C(O)COc2ccc(-c3csc(-c4ccc(OCC(O)c5ccc(OC)c(OC)c5)cc4)n3)cc2)cc1OC (stereo not shown)	C57BL/6 mouse	plasma	oral	75 mg/kg	–	73000 ng·h/mL
COc1ccc2nc(-c3ccccn3)c(N(C)c3ccc(F)cc3)n2c1	male CD-1 mouse	plasma	oral	50 mg/kg	fasted	953 ng·h/mL
CNC(=O)c1cc(OC)cc2c(N3CCc4c(cc(Cn5ccnc5)cc4-c4cn(C)nc4C(F)(F)F)C3=O)ccnc12	male CD-1 mouse	plasma	oral	50 mg/kg	–	144000 ng·h/mL
CN1CCN(C2CCN(c3nccc4[nH]c(-c5cc(F)cc(F)c5)nc34)CC2)CC1	BALB/c mouse	blood	oral	20 mg/kg	–	11.8 µM·h
Cc1c(C(=O)NN2CCCCC2)nc(-c2ccc(Cl)cc2Cl)n1-c1ccc(OS(=O)(=O)CCC(F)(F)F)cc1	mouse	plasma	oral	20 µmol/kg	single dose	6.3 µM·h
CN1CCN(c2nccc3nc(-c4ccc(F)c(F)c4)[nH]c23)CC1	mouse	blood	oral	5 mg/kg	–	3.25 µM·h
COc1nc(-c2cc(C)c(N[C@@H](C)c3c(F)cc(F)cc3F)nn2)ccc1-n1cnc(C)c1	male CD-1 mouse	plasma	intravenous	1 mg/kg	single dose	2500 ng·h/mL
CCc1cc(OC)c2nccc(N3CCc4c(cc(Cn5ccnc5)cc4-c4cn(C)nc4C(F)(F)F)C3=O)c2c1	male CD-1 mouse	plasma	intravenous	3 mg/kg	–	3330 ng·h/mL
CC(C)OC(=O)c1sc(Nc2ncccn2)nc1-c1cnccn1	male CD-1 mouse	plasma	oral	2.5 mg/kg	–	54 ng·h/mL
CNC(=O)c1cc(Oc2ccc(NC(=O)Nc3ccc(Cl)c(C(F)(F)F)c3)c(F)c2)cc[n+]1[O-]	mouse	plasma	oral	10 mg/kg	single dose	1930 ng·h/mL
C[C@H](NC(=O)C(C)(C)Oc1ccc(C(F)(F)F)cn1)[C@@H](Cc1ccc(Cl)cc1)c1cccc(C#N)c1	mouse	plasma	oral	6 µmol/kg	single dose	5.3 µM·h
Cn1ccnc1N1CCN(CC2CCN(c3nccc4[nH]c(-c5cc(F)cc(F)c5)nc34)CC2)CC1	mouse	blood	intravenous	2 mg/kg	–	7.88 µM·h
CN1CCC[C@H](CN2c3ccccc3Sc3ccccc32)C1.Cl	mouse	plasma	oral	64 mg/kg	single dose	6010 ng·h/mL
CN1CCN(C(=O)CN[C@@H]2C[C@H]2c2ccc(OCc3ccccc3)cc2)CC1	mouse	plasma	intraperitoneal	10 mg/kg	–	1660 ng·h/mL
CN1CCN(CC2CCN(c3cncc4[nH]c(-c5cc(F)cc(F)c5)nc34)CC2)CC1	mouse	blood	oral	10 mg/kg	–	3.57 µM·h
COc1nc(-c2cc(C)c(N[C@@H](C)c3ccc(F)cc3)nn2)ccc1-n1cnc(C)c1	male CD-1 mouse	plasma	intravenous	1 mg/kg	single dose	4020 ng·h/mL
